In paper PMC7530031 (Neuropharmacology, 2020):
Entries after “also recorded” stand apart in the source; their conditions may differ. Like-named read-outs stand apart in the source and are kept apart here. One block for each compound: values may come before it.

Legend:
[1] = test system: GluA1–4 AMPA receptors; test: Selectivity test in Xenopus oocytes: AMPA receptors; assay type: cell-based, rat, human; settings: 20 μM; 100 μM glutamate
[2] = target: GluN1/GluN3A channels (Mus musculus, UniProt A2AIR5); test: Nonstationary variance analysis of neuronal glycine-evoked current responses; assay type: cell-based; settings: 30 μM; VHOLD −60 mV; n = 5
Sequence of GluN1/GluN3A channels (A2AIR5 27-1135, other chains not shown): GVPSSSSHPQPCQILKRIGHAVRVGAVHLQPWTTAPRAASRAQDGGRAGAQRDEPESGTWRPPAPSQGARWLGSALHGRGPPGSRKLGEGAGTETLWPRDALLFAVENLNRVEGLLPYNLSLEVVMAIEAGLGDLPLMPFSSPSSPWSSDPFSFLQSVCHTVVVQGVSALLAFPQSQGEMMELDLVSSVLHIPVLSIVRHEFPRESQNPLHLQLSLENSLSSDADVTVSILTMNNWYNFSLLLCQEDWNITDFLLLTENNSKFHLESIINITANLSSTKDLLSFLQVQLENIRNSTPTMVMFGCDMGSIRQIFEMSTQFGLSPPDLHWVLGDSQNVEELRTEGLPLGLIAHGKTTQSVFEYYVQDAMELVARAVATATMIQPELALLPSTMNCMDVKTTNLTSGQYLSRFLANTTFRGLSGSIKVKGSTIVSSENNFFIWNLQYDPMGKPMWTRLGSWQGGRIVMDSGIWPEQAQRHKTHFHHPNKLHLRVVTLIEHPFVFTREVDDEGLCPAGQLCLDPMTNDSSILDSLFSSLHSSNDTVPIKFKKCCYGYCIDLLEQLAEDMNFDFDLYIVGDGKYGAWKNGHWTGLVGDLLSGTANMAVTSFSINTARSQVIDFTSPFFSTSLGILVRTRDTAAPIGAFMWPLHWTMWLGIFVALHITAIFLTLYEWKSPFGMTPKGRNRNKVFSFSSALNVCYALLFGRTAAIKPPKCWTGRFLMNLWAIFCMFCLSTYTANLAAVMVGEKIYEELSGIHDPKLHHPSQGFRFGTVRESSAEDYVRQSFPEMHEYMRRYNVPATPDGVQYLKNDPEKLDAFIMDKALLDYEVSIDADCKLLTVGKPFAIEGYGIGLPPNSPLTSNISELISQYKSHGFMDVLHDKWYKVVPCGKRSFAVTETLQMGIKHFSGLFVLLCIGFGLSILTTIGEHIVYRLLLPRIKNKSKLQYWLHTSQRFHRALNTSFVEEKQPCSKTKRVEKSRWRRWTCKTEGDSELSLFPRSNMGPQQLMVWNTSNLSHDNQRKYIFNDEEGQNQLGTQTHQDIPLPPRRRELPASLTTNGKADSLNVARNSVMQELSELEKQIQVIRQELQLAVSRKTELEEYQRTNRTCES
Summary of the method: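 Acute mouse hippocampal slices (P8–15), CA1 pyramidal cells, whole-cell at −60 mV, 32°C ACSF with gabazine, NBQX, DL-APV, strychnine and 1 μM CGP-78608. […] Compound at 30 μM or 0.15% DMSO bath-applied. Ten deactivation phases per condition at steady state, split into 50 segments, high-passed at 1 Hz. Variance–current fit gave unitary current; chord conductance assumed 0 mV reversal.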

[3] = target: α2β4 nicotinic receptors (Rattus norvegicus, UniProt P09483+P12390); test: Selectivity test in Xenopus oocytes: α2β4 nicotinic receptors; assay type: cell-based; settings: 20 μM; 10 μM acetylcholine
Sequence of α2β4 nicotinic receptors (P09483 31-630): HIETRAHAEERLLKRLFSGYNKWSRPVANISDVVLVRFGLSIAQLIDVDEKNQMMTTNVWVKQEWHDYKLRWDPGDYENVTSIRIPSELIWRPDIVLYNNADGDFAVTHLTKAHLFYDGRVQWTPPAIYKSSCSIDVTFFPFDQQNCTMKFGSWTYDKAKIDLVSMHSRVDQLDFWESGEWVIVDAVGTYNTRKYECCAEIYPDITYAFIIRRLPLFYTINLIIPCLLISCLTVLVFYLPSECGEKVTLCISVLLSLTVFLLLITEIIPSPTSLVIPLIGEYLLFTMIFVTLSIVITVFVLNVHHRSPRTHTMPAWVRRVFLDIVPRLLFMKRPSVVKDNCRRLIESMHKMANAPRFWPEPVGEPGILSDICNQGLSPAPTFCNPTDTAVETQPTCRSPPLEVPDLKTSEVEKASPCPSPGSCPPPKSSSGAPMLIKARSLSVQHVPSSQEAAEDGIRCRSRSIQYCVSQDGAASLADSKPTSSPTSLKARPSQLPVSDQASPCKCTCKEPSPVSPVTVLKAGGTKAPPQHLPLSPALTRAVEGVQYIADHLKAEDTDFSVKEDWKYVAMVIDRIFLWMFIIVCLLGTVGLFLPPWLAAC
Sequence of α2β4 nicotinic receptors (P12390 25-500): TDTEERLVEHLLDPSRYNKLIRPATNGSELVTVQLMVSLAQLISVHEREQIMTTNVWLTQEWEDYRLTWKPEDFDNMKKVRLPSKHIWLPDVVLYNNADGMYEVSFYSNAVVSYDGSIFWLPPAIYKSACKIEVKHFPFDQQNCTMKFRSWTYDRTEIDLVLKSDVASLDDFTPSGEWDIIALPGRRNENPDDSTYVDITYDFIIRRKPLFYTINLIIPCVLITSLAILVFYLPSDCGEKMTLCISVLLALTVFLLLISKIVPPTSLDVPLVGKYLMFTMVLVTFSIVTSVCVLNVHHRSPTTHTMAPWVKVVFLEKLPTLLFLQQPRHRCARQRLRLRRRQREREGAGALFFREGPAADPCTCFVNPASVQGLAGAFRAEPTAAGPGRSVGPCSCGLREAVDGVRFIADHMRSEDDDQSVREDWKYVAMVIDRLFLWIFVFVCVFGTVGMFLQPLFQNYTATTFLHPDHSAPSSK

[4] = target: human GluN1/GluN3A receptors (Homo sapiens, UniProt Q8TCU5); assay type: cell-based
Sequence of human GluN1/GluN3A receptors (Q8TCU5 24-1115, other chains not shown): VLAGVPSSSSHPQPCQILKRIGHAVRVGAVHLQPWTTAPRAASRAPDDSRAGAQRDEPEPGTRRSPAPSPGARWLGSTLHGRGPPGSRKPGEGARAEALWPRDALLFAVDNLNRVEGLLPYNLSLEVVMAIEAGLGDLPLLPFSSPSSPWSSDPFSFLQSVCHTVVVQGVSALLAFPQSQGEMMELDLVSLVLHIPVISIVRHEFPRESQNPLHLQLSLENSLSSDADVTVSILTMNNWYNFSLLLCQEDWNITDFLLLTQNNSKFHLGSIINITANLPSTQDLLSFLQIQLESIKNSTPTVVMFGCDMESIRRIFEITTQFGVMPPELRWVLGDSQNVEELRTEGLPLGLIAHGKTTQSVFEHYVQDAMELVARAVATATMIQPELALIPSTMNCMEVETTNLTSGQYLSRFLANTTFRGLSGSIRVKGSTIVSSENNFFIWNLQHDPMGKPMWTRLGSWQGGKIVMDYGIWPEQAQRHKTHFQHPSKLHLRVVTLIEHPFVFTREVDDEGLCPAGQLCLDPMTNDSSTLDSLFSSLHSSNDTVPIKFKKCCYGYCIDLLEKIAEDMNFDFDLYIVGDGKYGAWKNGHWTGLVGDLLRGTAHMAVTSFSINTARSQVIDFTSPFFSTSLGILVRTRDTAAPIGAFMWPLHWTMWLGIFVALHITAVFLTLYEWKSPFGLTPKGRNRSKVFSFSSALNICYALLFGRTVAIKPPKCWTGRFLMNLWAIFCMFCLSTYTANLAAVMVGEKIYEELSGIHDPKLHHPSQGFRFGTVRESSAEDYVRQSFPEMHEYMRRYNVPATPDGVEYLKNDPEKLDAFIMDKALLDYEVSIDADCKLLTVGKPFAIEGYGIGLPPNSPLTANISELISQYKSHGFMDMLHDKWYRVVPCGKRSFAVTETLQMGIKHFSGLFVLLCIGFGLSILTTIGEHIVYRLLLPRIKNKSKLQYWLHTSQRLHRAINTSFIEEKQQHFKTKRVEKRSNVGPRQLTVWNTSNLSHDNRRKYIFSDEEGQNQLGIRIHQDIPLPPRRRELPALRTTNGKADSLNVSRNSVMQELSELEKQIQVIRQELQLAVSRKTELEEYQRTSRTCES
Summary of the method: (§1)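 Xenopus oocyte two-electrode voltage clamp at −40 mV, 23°C. Human GluN1/GluN3A or rat GluN1–4a/GluN3B, with GluN1:GluN3 cRNA at 1:3. […] Concentration–response data normalized to responses without test compound, fitted by Hill equation for IC50, slope and residual minimum. Percent inhibition was 100×(1−Idrug/Icontrol) at fitted maximum. IC50 taken from mean log(IC50); 8–9 oocytes.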

[5] = test system: GluN1/GluN2 NMDA receptors (GluN1 co-expressed with GluN2A-D); test: Selectivity test in Xenopus oocytes: GluN1/GluN2 NMDA receptors; assay type: cell-based
[6] = target: rat GluN1/GluN3B receptors (rat GluN1–4a/GluN3B) (Rattus norvegicus, UniProt Q8VHN2); assay type: cell-based
Sequence of rat GluN1/GluN3B receptors (rat GluN1–4a/GluN3B) (Q8VHN2 25-1002, other chains not shown): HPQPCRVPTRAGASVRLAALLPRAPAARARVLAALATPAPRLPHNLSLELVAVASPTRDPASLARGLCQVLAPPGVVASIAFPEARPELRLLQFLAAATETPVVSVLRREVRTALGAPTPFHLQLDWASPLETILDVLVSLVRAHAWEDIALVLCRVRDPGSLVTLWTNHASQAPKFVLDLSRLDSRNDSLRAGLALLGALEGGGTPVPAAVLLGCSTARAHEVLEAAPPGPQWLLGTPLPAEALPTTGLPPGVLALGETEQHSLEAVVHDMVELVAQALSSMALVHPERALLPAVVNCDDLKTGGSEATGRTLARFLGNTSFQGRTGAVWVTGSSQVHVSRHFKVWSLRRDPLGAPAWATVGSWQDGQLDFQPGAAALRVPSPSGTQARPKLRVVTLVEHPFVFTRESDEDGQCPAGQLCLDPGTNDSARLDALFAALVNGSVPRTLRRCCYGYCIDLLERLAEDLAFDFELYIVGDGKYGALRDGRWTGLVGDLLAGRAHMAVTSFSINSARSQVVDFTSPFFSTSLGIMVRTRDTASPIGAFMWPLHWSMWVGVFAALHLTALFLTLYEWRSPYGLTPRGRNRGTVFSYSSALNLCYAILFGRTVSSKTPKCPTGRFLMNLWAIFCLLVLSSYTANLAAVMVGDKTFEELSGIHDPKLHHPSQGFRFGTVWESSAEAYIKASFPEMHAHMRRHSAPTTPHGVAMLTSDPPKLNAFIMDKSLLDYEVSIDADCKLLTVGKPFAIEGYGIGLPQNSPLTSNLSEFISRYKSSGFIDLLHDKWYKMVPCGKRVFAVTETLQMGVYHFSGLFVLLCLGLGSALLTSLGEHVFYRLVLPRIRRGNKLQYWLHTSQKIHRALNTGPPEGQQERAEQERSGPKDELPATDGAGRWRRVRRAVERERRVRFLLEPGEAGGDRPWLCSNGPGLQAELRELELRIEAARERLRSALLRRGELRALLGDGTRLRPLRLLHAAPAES
Summary of the method: as §1

[7] = target: human GluN1^FA,TL/GluN3A receptors (Homo sapiens, UniProt Q8TCU5); assay type: cell-based
Sequence of human GluN1^FA,TL/GluN3A receptors (Q8TCU5 24-1115, other chains not shown): as the sequence (Q8TCU5 24-1115, other chains not shown) above

[8] = test system: GluK1–2 and GluK2/GluK5 kainate receptors; test: Selectivity test in Xenopus oocytes: kainate receptors; assay type: cell-based, human; settings: 20 μM; 100 μM glutamate (GluK2/K5: 100 μM AMPA)
[9] = target: rat GluN1–4a^FA,TL/GluN3B receptors (Rattus norvegicus, UniProt P35439+Q8VHN2, F484A/T518L); assay type: cell-based
Sequence of rat GluN1–4a^FA,TL/GluN3B receptors (Q8VHN2 25-1002, other chains not shown): as the sequence (Q8VHN2 25-1002, other chains not shown) above

[10] = test system: GABA receptors (GABAA α1β2γ2S, GABAC ρ1); test: Selectivity test in Xenopus oocytes: GABA receptors; assay type: cell-based, rat; settings: 20 μM; 100 μM GABA
[11] = test system: GluN1/GluN2 NMDA receptors; assay type: cell-based; settings: 30 μM; 0.5 mM NMDA puffs; mouse P8–15 slices
[12] = target: T1, glycine receptors (α1) (Rattus norvegicus, UniProt P07727); test: Selectivity test in Xenopus oocytes: glycine receptors; assay type: cell-based; settings: 20 μM; 100 μM glycine
T1 sequence (P07727 29-457): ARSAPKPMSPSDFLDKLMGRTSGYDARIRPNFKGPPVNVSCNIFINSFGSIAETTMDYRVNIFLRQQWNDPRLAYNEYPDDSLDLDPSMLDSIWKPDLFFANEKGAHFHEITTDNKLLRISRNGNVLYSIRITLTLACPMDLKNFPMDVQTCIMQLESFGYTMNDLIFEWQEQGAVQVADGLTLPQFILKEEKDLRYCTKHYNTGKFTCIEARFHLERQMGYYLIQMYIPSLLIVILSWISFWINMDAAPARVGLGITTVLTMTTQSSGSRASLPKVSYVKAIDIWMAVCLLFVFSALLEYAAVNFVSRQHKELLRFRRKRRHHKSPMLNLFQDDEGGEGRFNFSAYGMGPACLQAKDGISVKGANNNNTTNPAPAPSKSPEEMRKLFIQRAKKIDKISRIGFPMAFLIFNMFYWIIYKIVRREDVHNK

[13] = target: alpha7 nicotinic receptors (Rattus norvegicus, UniProt Q05941); test: Selectivity test in Xenopus oocytes: alpha7 nicotinic receptors; assay type: cell-based; settings: 20 μM; 300 μM acetylcholine
Sequence of alpha7 nicotinic receptors (Q05941 23-502): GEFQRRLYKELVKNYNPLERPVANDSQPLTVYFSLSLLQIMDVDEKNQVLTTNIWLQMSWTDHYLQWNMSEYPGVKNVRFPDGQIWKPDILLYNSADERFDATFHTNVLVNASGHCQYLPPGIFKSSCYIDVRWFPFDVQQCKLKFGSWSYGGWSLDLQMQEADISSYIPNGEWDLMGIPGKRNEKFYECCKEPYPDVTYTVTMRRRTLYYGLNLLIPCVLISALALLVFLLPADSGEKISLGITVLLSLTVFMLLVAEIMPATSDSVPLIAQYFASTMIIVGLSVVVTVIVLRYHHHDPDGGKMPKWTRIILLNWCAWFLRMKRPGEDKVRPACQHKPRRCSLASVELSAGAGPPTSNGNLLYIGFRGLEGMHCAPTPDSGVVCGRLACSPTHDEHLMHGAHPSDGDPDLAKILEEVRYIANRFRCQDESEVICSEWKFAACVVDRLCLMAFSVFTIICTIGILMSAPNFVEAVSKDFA

[14] = target: native GluN1/GluN3A receptors (Mus musculus, UniProt A2AIR5); assay type: cell-based; settings: 30 μM; 1 μM CGP-78608; 10 mM glycine puffs; mouse P8–15 slices
Sequence of native GluN1/GluN3A receptors (A2AIR5 27-1135, other chains not shown): as the sequence (A2AIR5 27-1135, other chains not shown) above

[15] = target: muscle nicotinic receptors (α1β1δγ) (Rattus norvegicus, UniProt P18916+P25108+P25109+P25110); test: Selectivity test in Xenopus oocytes: muscle nicotinic receptors; assay type: cell-based; settings: 20 μM; 1 μM acetylcholine
Summary of the method: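 Two-electrode voltage clamp on Xenopus oocytes 2–5 days after cRNA injection; muscle nAChR subunits were injected 1:1:1:1. Recorded at 23°C and −40 mV in HEPES/BaCl2 saline, pH 7.4. Test compound at 20 μM was co-applied with agonist. Response was given as percent of control, taking control as the mean of responses before and after compound exposure.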

[16] = target: T2, P2X receptors (human P2X2) (Homo sapiens, UniProt Q9UBL9); test: Selectivity test in Xenopus oocytes: purinergic receptors; assay type: cell-based; settings: 20 μM; 9 μM ATP
T2 sequence (Q9UBL9 1-471): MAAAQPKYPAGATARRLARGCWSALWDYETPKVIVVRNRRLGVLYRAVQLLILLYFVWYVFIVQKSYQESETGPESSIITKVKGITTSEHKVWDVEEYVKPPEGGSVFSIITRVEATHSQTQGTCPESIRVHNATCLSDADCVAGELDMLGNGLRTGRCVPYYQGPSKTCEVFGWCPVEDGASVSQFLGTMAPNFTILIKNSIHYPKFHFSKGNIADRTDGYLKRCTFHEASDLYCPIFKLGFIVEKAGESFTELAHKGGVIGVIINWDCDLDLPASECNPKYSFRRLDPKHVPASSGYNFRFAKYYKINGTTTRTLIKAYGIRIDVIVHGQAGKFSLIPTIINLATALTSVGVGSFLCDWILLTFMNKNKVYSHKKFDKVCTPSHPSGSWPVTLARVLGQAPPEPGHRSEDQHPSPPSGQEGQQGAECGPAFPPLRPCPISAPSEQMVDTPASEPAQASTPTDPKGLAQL

[17] = test system: GluN1/GluN3 receptors; settings: ref Kvist et al., 2013a; cited from earlier work
[18] = test system: GluN1/GluN3 receptors; settings: ref Grand et al., 2018; cited from earlier work
[19] = test system: GluN1; settings: read-out: EC50 of glycine at GluN1; ref Grand et al., 2018; Kvist et al., 2013a; cited from earlier work
[20] = test system: GluN3A; settings: read-out: EC50 of glycine at GluN3A; ref Grand et al., 2018; Kvist et al., 2013a; cited from earlier work
[21] = 500 nM CGP-78608 plus 100 μM glycine

- activity at AMPA receptors [1]: virtually no activity
- average chord conductance of GluN1/GluN3A channels in the presence of compound [2]: 6.3 ± 0.90 pS
- activity at α2β4 nicotinic receptors [3]: modestly inhibited
- Slope (Hill slope, Fig. 1D) [4, 21]: 1.5
- minimum (residual current at saturating concentration, Fig. 1D) [4, 21]: 15%
- % Inhibition (fitted maximum at saturating test compound) ([4]; pH 7.4, 0.5 μM CGP-78608): 85%
- activity at GluN1/GluN2 NMDA receptors ([5]; 20 μM, 100 μM glutamate/100 μM glycine): virtually no activity
- activity at recombinant GluN1/GluN2 NMDA receptors (library screen) ([5]; screen): no detectable activity
- Slope (Hill slope, Fig. 1D) [6, 21]: 1.5
- minimum (residual current at saturating concentration, Fig. 1D) [6, 21]: 7%
- % Inhibition (fitted maximum at saturating test compound) ([6]; pH 7.4, 0.5 μM CGP-78608): 93%
- response in the presence of compound, % of control ([7]; 10 μM EU1180–438, 1 mM glycine): 29 ± 4.2 % of control
- response in the presence of compound, % of control ([7]; 10 μM EU1180–438, 3 mM glycine): 29 ± 4.2 % of control
- IC50 ([7]; IC50, pH 6.8): 4.2 µM
- IC50 ([7]; IC50, pH 7.4, 1 mM glycine, holding potential −40 mV, mean of individual fits): 3.5 µM
- % Inhibition (fitted maximum at saturating test compound) ([7]; pH 6.8): 72%
- % Inhibition (fitted maximum at saturating test compound) ([7]; pH 7.4, 1 mM glycine, −40 mV): 82%
- Slope (Hill slope, Fig. 1C) ([7]; responses activated by 1000 μM glycine): 1.3
- activity at kainate receptors [8]: virtually no activity
- IC50 [9]: 5.2 µM
- % inhibition at saturating concentrations determined from the fitted curve ([9]; data not shown): 82%
- activity at GABA receptors [10]: virtually no activity
- activity at glycine receptors [12]: virtually no activity
- activity at alpha7 nicotinic receptors [13]: virtually no activity
- activity at muscle nicotinic receptors [15]: modestly inhibited
- activity at P2X receptors [16]: inactive
Structure (SMILES): COc1ccc(OCC(c2ccc(OC)cc2)N2Cc3ccccc3C2=O)cc1 (stereo not shown) [EU1180–438, 2-(2-(4-methoxyphenoxy)-1-(4-methoxyphenyl)ethyl)isoindolin-1-one]
- dependence of inhibition on glycine concentration ([7]; 10 μM EU1180–438, 1 mM vs 3 mM glycine): not altered by increasing glycine concentration
- effect on NMDA-activated responses mediated by GluN1/GluN2 NMDA receptors [11]: does not affect current responses; also recorded: not modulated
- effect on glycine-activated responses of native GluN1/GluN3A receptors [14]: inhibited significantly; also recorded: strong inhibition

Structure (SMILES): O=c1[nH]c2nonc2nc1O [TK80]
- preference for GluN1/GluN3 over GluN1/GluN2 receptors [17]: 5- to 10 fold

Structure (SMILES): O=C(O)c1cc(C(=O)c2ccc(Cl)cc2Cl)c[nH]1 [TK30]
- preference for GluN1/GluN3 over GluN1/GluN2 receptors [17]: 5- to 10 fold

Structure (SMILES): C[C@@H](NCc1cc(Br)cc2[nH]c(=O)c(=O)[nH]c12)P(=O)(O)O.Cl [CGP-78608, [(1 S)-1-[[(7-bromo-1,2,3,4-tetrahydro-2,3-dioxo-5-quinoxalinyl)methyl]amino]ethyl]phosph onic acid hydrochloride]
- effect on activation of GluN1/GluN3 receptors [18]: can dramatically enhance activation of GluN1/GluN3 receptors

Structure (SMILES): NCC(=O)O [glycine]
- EC50 [20]: 10 to 60 µM
